The source of these data is ChEMBL document CHEMBL4616692, “Structure-Guided Optimization of Replication Protein A (RPA)-DNA Interaction Inhibitors” (ACS Med Chem Lett, 2020).

The nature of data set [1]: Inhibition of 5'[32P]-labeled 34 base ssDNA binding to recombinant full length human RPA expressed in Escherichia coli cells preincubated for 30 mins followed by labeled DNA addition and measured after 5 mins by electrophoretic mobility shift assay. A digest of the protocol: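 Purified heterotrimeric human RPA without tags or modifications, binding to ssDNA read by EMSA. […] IC50 is the mean of at least three independent experiments, reported as mean ± SD.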
For orientation: Mobility shift assays separate free from complexed probe on a gel.

The nature of data set [2]: Aqueous solubility of compound in unbuffered H2O at pH 7 by absorbance spectroscopy based LC-MS analysis. The format is physicochemical. The conditions noted are these: buffer. A digest of the protocol:
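Aqueous solubility was measured in three independent determinations and reported as mean and SD.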

A short description of data set [3]: Drug uptake in human H460 cells at 20 uM incubated for 4 hrs by LC-MS analysis. The conditions noted are these: nci-h460, 4 h. The format is ADME, cell-based. A digest of the protocol:
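H460 NSCLC cells. Individual points come from three independent determinations and are reported as mean and SD.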

The species named for data set [4] is Homo sapiens. Kind of data set: Inhibition of 5'[32P]-labeled 34 base ssDNA binding to SUMO-His6-tagged RPA DBD A/B domain (181-432 residues) (unknown origin) expressed in Escherichia coli BL21 (DE3) cells preincubated for 30 mins followed by labeled DNA addition and measured after 5 mins by electrophoretic mobility shift assay.
Data set [5] has as its system Salmon testes DNA. Kind of data set: Displacement of SYBR-green from salmon sperm DNA assessed as DNA intercalation by measuring reduction in fluorescence at 5 to 20 uM after 5 mins by fluorescent intercalator displacement assay. The format is nucleic-acid assay. Conditions: Salmonidae. A digest of the protocol: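 Sybr-green intercalator bound to DNA. Displacement was read as a fall in fluorescence across a range of compound concentrations. Doxorubicin served as the positive control.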

Data set [6] can be described thus: Irreversible inhibition of RPA (unknown origin). The arrangement: species or system Homo sapiens.

Active and inactive are the calls of the source. No cut-off for these calls is given here.

`CCOc1ccc2cc(C3CC(c4ccc(I)cc4)=NN3C(=O)CCCC(=O)O)c(Cl)nc2c1` (stereo not given): in data set [1] (read-out: IC50), the IC50 (commonly the midpoint of a concentration-inhibition curve) lay within 15.3 to 18 µM. The solubility entry in data set [2] is recorded as “Soluble”. The Drug uptake result in data set [3] is given as “Not Active”.
Turning to `CCOc1ccc2cc(C3CC(c4ccc(-c5cnoc5)cc4)=NN3C(=O)CCCC(=O)O)c(Cl)nc2c1` (stereo not given), the inhibition result in data set [4] was “Active”. Further, the IC50 in data set [1] (read-out: IC50) turned out to be 1.7 µM.
Regarding `CCOc1ccc2cc(C3CC(c4ccc(-c5ccc(N6CCOCC6)cc5)cc4)=NN3C(=O)CCCC(=O)O)c(Cl)nc2c1` (stereo not given), the inhibition result in data set [4] is “Active”. The IC50 in data set [1] (read-out: IC50) came out at 3.1 µM.
As to `CCOC(=O)CCCC(=O)N1N=C(c2ccc(I)cc2)CC1c1cc2ccc(OCC)cc2nc1Cl` (stereo not given), in data set [1], the IC50 entry is reported as “Not Active”.
With `CCOc1ccc2cc(C3CC(c4ccc(-c5ccc(C(F)(F)F)nc5)cc4)=NN3C(=O)CCCC(=O)O)c(Cl)nc2c1` (stereo not given), in data set [1] (read-out: IC50), the IC50 is 4.3 µM. Further, in data set [2], the solubility result is given as “Soluble”.
For the compound `CCOc1ccc2cc(C3CC(c4ccc(O)cc4)=NN3C(=O)CCCC(=O)O)c(Cl)nc2c1` (stereo not given), in data set [1] (read-out: IC50), the concentration for half-maximal inhibition (IC50) is above 25 µM.
Still for that read-out and setting: the same measure for `CCOc1ccc2cc(C3CC(c4ccc(Br)cc4)=NN3C(=O)CCC(=O)O)c(Cl)nc2c1` (stereo not given): 38 µM; for `CCOc1ccc2cc(C3CC(c4ccc(I)cc4)=NN3C(=O)CCCC(=O)NCCN3CCOCC3)c(Cl)nc2c1` (stereo not given): 10.5 µM.
For the compound `CCOc1ccc2cc(C3CC(c4ccc(I)cc4)=NN3C(=O)CCCC(=O)NCCCN3CCOCC3)c(Cl)nc2c1` (stereo not given), the half-maximal inhibitory concentration (IC50) in data set [1] (read-out: IC50) is 4.9 µM. Also, the solubility result in data set [2] is reported as “Soluble”. Moreover, the Drug uptake entry in data set [3] was “Active”. Besides, the inhibition result in data set [5] was “inactive”.
In data set [6], `CC1(C)[C@@H]2CC[C@@]1(C)[C@H](OC(=O)CI)C2` displayed an IC50 of 10 µM.
`CCOc1ccc2cc(C3CC(c4ccc(-c5ccc(Br)nc5)cc4)=NN3C(=O)CCCC(=O)O)c(Cl)nc2c1` (stereo not given): the inhibition entry in data set [4] was “Active”. For the same compound, the IC50 in data set [1] (read-out: IC50) worked out at 1 µM. The inhibition result in data set [5] is “inactive”.
Turning to `CCOc1ccc2cc(C3CC(c4ccc(-c5ccoc5)cc4)=NN3C(=O)CCCC(=O)O)c(Cl)nc2c1` (stereo not given), the IC50 in data set [1] (read-out: IC50) was found to be 6.7 µM.
In data set [6], `CC1(C)[C@@H]2CC[C@@]1(C)[C@H](OC(=O)CBr)C2` displayed an IC50 of 16 µM.
With `C=CC(=O)Oc1ccc(C2=NN(C(=O)CCCC(=O)O)C(c3cc4ccc(OCC)cc4nc3Cl)C2)cc1` (stereo not given), the IC50 in data set [1] (read-out: IC50) came to 8.9 µM.
As to `COc1cccc2c1C(=O)c1c(O)c3c(c(O)c1C2=O)C[C@@](O)(C(=O)CO)C[C@@H]3O[C@H]1C[C@H](N)[C@H](O)[C@H](C)O1`, in data set [5], the inhibition result is “Dose-dependent effect”.
With `CCOc1ccc2cc(C3CC(c4ccc([N+](=O)[O-])cc4)=NN3C(=O)CCCC(=O)O)c(Cl)nc2c1` (stereo not given), in data set [1] (read-out: IC50), the half-maximal inhibitory concentration (IC50) is above 25 µM.
Regarding `CCOc1ccc2cc(C3CC(c4ccc(Br)cc4)=NN3C(=O)CCCC(=O)NCCCN3CCOCC3)c(Cl)nc2c1` (stereo not given), the IC50 in data set [1] (read-out: IC50) turned out to be 10 µM. In data set [2], the solubility entry is recorded as “Soluble”.
Turning to `CCOc1ccc2cc(C3CC(c4ccc(-c5ccc(Cl)nc5)cc4)=NN3C(=O)CCCC(=O)NCCCN3CCOCC3)c(Cl)nc2c1` (stereo not given), in data set [1] (read-out: IC50), the IC50 was found to be 4 µM. In addition, in data set [2], the solubility result is listed as “Soluble”. Also, the Drug uptake result in data set [3] was “Active”. Further, the inhibition result in data set [5] is “inactive”.
For `CCOc1ccc2cc(C3CC(c4ccc(Br)cc4)=NN3C(=O)CCCC(=O)O)c(Cl)nc2c1` (stereo not given), in data set [1] (read-out: IC50), the half-maximal inhibitory concentration (IC50) came out at 19.2 µM. For the same compound, the solubility result in data set [2] is given as “Soluble”.
In the case of `CCOc1ccc2cc(C3CC(c4ccc(-c5ccc(Cl)nc5)cc4)=NN3C(=O)CCCC(=O)O)c(Cl)nc2c1` (stereo not given), the inhibition result in data set [4] is “Active”. Further, the 50% inhibitory concentration (IC50) in data set [1] (read-out: IC50) is 1.6 µM. Moreover, the solubility entry in data set [2] is given as “Soluble”. Also, the Drug uptake entry in data set [3] is recorded as “Active”. Further, the inhibition result in data set [5] was “inactive”.
Turning to `CCOc1ccc2cc(C3CC(c4ccc(-c5ccco5)cc4)=NN3C(=O)CCCC(=O)O)c(Cl)nc2c1` (stereo not given), the inhibition result in data set [4] is “Active”. Besides, the IC50 in data set [1] (read-out: IC50) amounted to 2.1 µM. Also, in data set [5], the inhibition entry was “inactive”.
With `CCOc1ccc2cc(C3CC(c4ccc(N)cc4)=NN3C(=O)CCCC(=O)O)c(Cl)nc2c1` (stereo not given), the concentration for half-maximal inhibition (IC50) in data set [1] (read-out: IC50) was 2.3 µM. For the same compound, the inhibition result in data set [5] was “inactive”.
`CCOc1ccc2cc(C3CC(c4ccc(-c5ccc(F)nc5)cc4)=NN3C(=O)CCCC(=O)O)c(Cl)nc2c1` (stereo not given): the IC50 in data set [1] (read-out: IC50) is 2.6 µM. Also, the solubility result in data set [2] is recorded as “Soluble”.
As to `CCOc1ccc2cc(C3CC(c4ccc(I)cc4)=NN3C(=O)CCCC(=O)N3CCOCC3)c(Cl)nc2c1` (stereo not given), in data set [1] (read-out: IC50), the half-inhibitory concentration (IC50) is 6.6 µM.
`CCOc1ccc2cc(C3CC(c4ccc(OC(=O)N5CCOCC5)cc4)=NN3C(=O)CCCC(=O)O)c(Cl)nc2c1` (stereo not given): the half-inhibitory concentration (IC50) in data set [1] (read-out: IC50) is above 25 µM.
Regarding `CCOc1ccc2cc(C3CC(c4ccc(I)cc4)=NN3c3cccc(C(=O)O)c3)c(Cl)nc2c1` (stereo not given), in data set [1], the IC50 entry was “Not Active”.
Take `CCOc1ccc2cc(C3CC(c4ccc(-c5ccc(C(F)(F)F)nc5)cc4)=NN3C(=O)CCCC(=O)NCCCN3CCOCC3)c(Cl)nc2c1` (stereo not given): the 50% inhibitory concentration (IC50) in data set [1] (read-out: IC50) turned out to be 5.8 µM. In data set [2], the solubility result is listed as “Soluble”. Also, the Drug uptake entry in data set [3] is on record as “Active”.
`CCOc1ccc2cc(C3CC(c4ccc(-c5ccc(F)nc5)cc4)=NN3C(=O)CCCC(=O)NCCCN3CCOCC3)c(Cl)nc2c1` (stereo not given): the half-inhibitory concentration (IC50) in data set [1] (read-out: IC50) was found to be 2.3 µM. Moreover, the solubility result in data set [2] is “Soluble”. The Drug uptake entry in data set [3] is given as “Active”.
